Drawing on the RNAGym collection of RNA variant scans (doi:10.1126/science.aae0568), this text covers yeast fitness for 167 variants.

Fewer inactive variants are shown than the library holds. Where only a bound is given, the exact number is not on record here.

The labels stand for the following.
B1: tRNA (parent)
chain: GUUCCGUUGGCGUAAUGGUAACGCGUCUCCCUCCUAAGGAGAAGACUGCGGGUUCGAGUCCCGUACGGAACG

The series covers variants of B1. Briefly: yeast fitness relative to wild type (ratio to wild type); higher = fitter; tRNA-Arg(CCU), competitive growth, 37 C, YPD. The procedure, abridged:
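Amplicons of the tRNA-Arg(CCU) gene were sequenced, 100-nucleotide paired-end, from the start population and from each end population of a pooled yeast competition. The competition, in six parallel replicates, lasted 24 hours in YPD at 37°C. Fitness relative to wild type was calculated from changes in genotype frequencies. Genotypes had to have ≥ 100 starting reads, and estimates < 0.5 were set to 0.5.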
With C31G G51A A57G G68C, the yeast fitness is ≤ 0.5.

Regarding C31G C49G, the yeast fitness amounted to 0.753.

Regarding C31G U59A A65U C66A, the yeast fitness was ≤ 0.5.

In the case of C31U C60U C61G, the yeast fitness is ≤ 0.5.

Take C31G A45G U54C G56U: the yeast fitness is ≤ 0.5.

Turning to U32C A43G A45G, the yeast fitness was 0.608.

For C31U U54C, the yeast fitness was found to be 0.82.

C31U G48C G67C: the yeast fitness is 0.649.

Turning to C31U G48A C61U A65C, the yeast fitness was ≤ 0.5.

As to U32A A37C G51C A57U, the yeast fitness is ≤ 0.5.

For U32A A42G C55U, the yeast fitness is ≤ 0.5.

As for U32C A40G C62G G68A A69C, the yeast fitness was ≤ 0.5.

In the case of C31G C49U U54G, the yeast fitness is ≤ 0.5.

Consider C31U C33U A37C, for which the yeast fitness is ≤ 0.5.

In the case of C31U C46G G63A, the yeast fitness worked out at 0.606.

As to C31G C33U A37C C61U A65U, the yeast fitness was ≤ 0.5.

Turning to C31U A40G G48C, the yeast fitness is 0.559.

As to C31U G48C, the yeast fitness worked out at 1.

C31U G48A: the yeast fitness turned out to be 0.949.

As to C31U A57C, the yeast fitness worked out at 0.574.

With U32A A42C G63C A65U C66U, the yeast fitness is ≤ 0.5.

For C31A G44A C55G A70G, the yeast fitness is ≤ 0.5.

As for U32A C46U G63C, the yeast fitness is ≤ 0.5.

As to C31G C33G U47A, the yeast fitness was 0.581.

As for C31G A69U, the yeast fitness worked out at 0.752.

For C31G A69C, the yeast fitness came to 0.907.

C31U G41C A43C: the yeast fitness stood at 0.722.

As to C31U G39C G52C, the yeast fitness is ≤ 0.5.

Take C31G G44C A69C A70C: the yeast fitness is 0.528.

On to U32A G58C, for which the yeast fitness worked out at 0.651.

On to C31G U54C C55G U64C, for which the yeast fitness is ≤ 0.5.

On to C31U G44C C60U, for which the yeast fitness stood at 0.689.

On to C31G C33U, for which the yeast fitness came out at 0.673.

C31G C33G: the yeast fitness is 0.565.

With C31U C34G C49U G52A, the yeast fitness amounted to 0.725.

U32A G52C: the yeast fitness is ≤ 0.5.

Regarding U32C A36G, the yeast fitness stood at 0.861.

Consider U32C A45G A57U, for which the yeast fitness was ≤ 0.5.

C31U A36C: the yeast fitness is 0.842.

Consider C31U G38C G52C, for which the yeast fitness is ≤ 0.5.

As for U32A C33U A42U C60A, the yeast fitness was found to be 0.595.

In the case of C31U A37G U47C G63A, the yeast fitness is ≤ 0.5.

As for C31U A57C C66U, the yeast fitness was 0.663.

Take C31U A42C: the yeast fitness was found to be 1.17.

As to C31G A36U G39A C62U, the yeast fitness is ≤ 0.5.

As to C31A G67C, the yeast fitness is 0.846.

Consider C31A G67U, for which the yeast fitness stood at 0.755.

Turning to C31U C46A, the yeast fitness was determined as 1.01.

As for C31U C46G, the yeast fitness worked out at 0.972.

Take C31U G68C: the yeast fitness was 0.68.

On to C31U G68A, for which the yeast fitness was determined as 0.883.

As for C31U G48C C55A C60G A69G, the yeast fitness was ≤ 0.5.

Consider U32C A43C A65U, for which the yeast fitness turned out to be 0.503.

Turning to U32C A37G C55A A65U G68C, the yeast fitness turned out to be 0.575.

As to C31G C33U A42U, the yeast fitness turned out to be 0.649.

In the case of U32A A36C A70G, the yeast fitness is ≤ 0.5.

On to C31U C49G, for which the yeast fitness turned out to be 0.914.

Consider C31U C49A, for which the yeast fitness worked out at 0.783.

Consider C31A G44C G63A, for which the yeast fitness was ≤ 0.5.

C31A G48A C66U: the yeast fitness amounted to 0.646.

On to C31A U59G, for which the yeast fitness amounted to 0.771.

As to C31U U53G C61G A70U, the yeast fitness is ≤ 0.5.

Consider C31G G44C U53C A65U A70G, for which the yeast fitness was ≤ 0.5.

As to C31G G58C C62U, the yeast fitness turned out to be 0.838.

As for C31U G38C G63A G68C A69G, the yeast fitness is 0.673.

Turning to U32C A37C, the yeast fitness came to 0.771.

Take U32C A37U: the yeast fitness worked out at 0.729.

As for U32A C34G C55G G68A A70C, the yeast fitness was ≤ 0.5.

Consider C31U A37U C66U, for which the yeast fitness came out at 0.542.

In the case of U32A C34U, the yeast fitness is 0.531.

Consider U32A C34A, for which the yeast fitness was found to be 0.648.

On to C31U G41A A69U, for which the yeast fitness is 0.808.

C31G C55A A57U U59C C60U: the yeast fitness was ≤ 0.5.

C31G G48A C55A C62A: the yeast fitness is ≤ 0.5.

C31U C55A: the yeast fitness is 0.749.

For C31G C46U A65U, the yeast fitness amounted to 0.789.

Turning to C31U A37U U54A, the yeast fitness came to 0.514.

Turning to C31G C61U, the yeast fitness is 0.834.

Regarding C31U C33U A42C, the yeast fitness was determined as 0.562.

For the variant C31A U53A A65U, the yeast fitness was ≤ 0.5.

As to C31G G58C, the yeast fitness is 0.88.

Take U32A A37C: the yeast fitness was found to be 0.771.

As to C31U C33U C34G A40C G63A, the yeast fitness was ≤ 0.5.

For C31U U32C C34A C55U, the yeast fitness is ≤ 0.5.

For C31U C33A G50A G68U, the yeast fitness came to 0.596.

Take C31U A40C C49U G52A: the yeast fitness was ≤ 0.5.

In the case of C31A G44A A57G A65C A70U, the yeast fitness was ≤ 0.5.

Turning to C31U A42U A43U C60U A69U, the yeast fitness came to 0.51.

On to C31G A37U A42U A65C, for which the yeast fitness was ≤ 0.5.

For the variant C31U A42U C62A, the yeast fitness was 0.615.

For the variant C31U U35C U53C, the yeast fitness was ≤ 0.5.

On to C31G G50C G58C, for which the yeast fitness was determined as 0.571.

U32C A43C A69G: the yeast fitness was ≤ 0.5.

In the case of C31G A40G A45C U47C U53A A70U, the yeast fitness was ≤ 0.5.

For C31G G48C, the yeast fitness is 0.811.

Consider C31U A42G G63C C66U, for which the yeast fitness is ≤ 0.5.

U32A A43G U64G: the yeast fitness is ≤ 0.5.

Take C31G U35C C66U: the yeast fitness amounted to 0.558.

With C31U C49U U64A, the yeast fitness worked out at 0.685.

Take C31G G41A G63U: the yeast fitness was 0.609.

Consider U32C A43C C49U, for which the yeast fitness came out at 0.648.

Take U32C A42U: the yeast fitness was 0.974.

Regarding C31U A37U A69U, the yeast fitness is 0.677.

For the variant C31U A42C U47G G52C A57U, the yeast fitness was ≤ 0.5.

For C31U G38C G51C C55U, the yeast fitness was ≤ 0.5.

As for C31G A45G U47A, the yeast fitness stood at 0.893.

U32A A69U: the yeast fitness stood at 0.958.

U32A A69C: the yeast fitness is 0.882.

With C31A U32C U53C C60G, the yeast fitness is ≤ 0.5.

As to C31U C34U G38A C46U, the yeast fitness is 0.524.

In the case of C31G A57U A69C A70G, the yeast fitness was ≤ 0.5.

Regarding U32A G39A G63A, the yeast fitness was ≤ 0.5.

Turning to C31U A37U A70U, the yeast fitness came to 0.558.

Turning to C31U G48A A69U, the yeast fitness is 0.757.

Regarding C31U G44C A65C, the yeast fitness was found to be 0.594.

As for C31U U35A G51C, the yeast fitness was ≤ 0.5.

Consider C31U C60U, for which the yeast fitness worked out at 0.841.

C31U C33U A37G A57C: the yeast fitness is ≤ 0.5.

C31G C33G A57U A65U: the yeast fitness is ≤ 0.5.

Consider U32A G38C U47A, for which the yeast fitness was ≤ 0.5.

Consider C31G G44A U47A G51C C66U, for which the yeast fitness is ≤ 0.5.

Turning to C31A G39C C66U, the yeast fitness is ≤ 0.5.

Take U32A A40C: the yeast fitness turned out to be 0.694.

U32A A40U: the yeast fitness is 0.774.

Take C31U C33U: the yeast fitness was found to be 0.723.

As to C31U C33G, the yeast fitness was 0.785.

Consider C31A U47A, for which the yeast fitness is 0.673.

For C31A G56A A65G C66A G68C, the yeast fitness was determined as 0.562.

On to C31G G63A C66U, for which the yeast fitness came to 0.64.

In the case of C31G A45C C49A, the yeast fitness came out at 0.807.

C31G G41A G52C A65U G67C: the yeast fitness was ≤ 0.5.

Turning to U32C A40U A43G, the yeast fitness amounted to 0.684.

For C31G A36C G50A C62U G68A A69C, the yeast fitness was ≤ 0.5.

With C31U C34G G50A, the yeast fitness was ≤ 0.5.

Turning to C31G A45U U47A, the yeast fitness worked out at 0.521.

Consider C31G G44C, for which the yeast fitness amounted to 0.931.

With C31U G58C U59G C61G, the yeast fitness is ≤ 0.5.

For C31G U32G A37U A65U, the yeast fitness was ≤ 0.5.

Turning to C31G C33G A57C, the yeast fitness was ≤ 0.5.

On to C31G G56U, for which the yeast fitness turned out to be 0.723.

For C31G G56A, the yeast fitness was found to be 0.98.

On to U32A A45U, for which the yeast fitness worked out at 0.789.

As to C31U C60G A70G, the yeast fitness turned out to be 0.675.

Turning to C31U A65C, the yeast fitness is 0.926.

As for C31G U47C, the yeast fitness was 0.952.

C31G U47G: the yeast fitness was found to be 0.667.

Take C31G C33G G67A: the yeast fitness is ≤ 0.5.

Turning to C31G G44A G51C A65G, the yeast fitness stood at 0.537.

For U32C A37C A57U, the yeast fitness is ≤ 0.5.

C31G G67U: the yeast fitness was 0.655.

In the case of C31U A69C, the yeast fitness was determined as 1.04.

For C31U G41C, the yeast fitness is 0.796.

Regarding C31U G39A A45C, the yeast fitness was 0.677.

As for C31G A37G G38C A43G G58C, the yeast fitness was ≤ 0.5.

On to C31G A65C, for which the yeast fitness was 0.691.

Turning to C31G A65G, the yeast fitness came out at 0.867.

As for C31U C55U C61A G67A, the yeast fitness is ≤ 0.5.

As to C31U U53A, the yeast fitness was 0.656.

On to C31U U53C, for which the yeast fitness was 0.633.

Turning to U32A C33U G52A, the yeast fitness turned out to be 0.597.

Turning to U32A A37C A42C C49A U53A, the yeast fitness is ≤ 0.5.

C31U A42G G58A: the yeast fitness amounted to 0.716.

With C31G G38A C61A G63A A65G, the yeast fitness was ≤ 0.5.

Take C31U G63C: the yeast fitness was found to be 0.766.

As for C31G G68A, the yeast fitness stood at 0.802.

Turning to C31G G68C, the yeast fitness was 0.684.

For the variant U32C A43G A65C, the yeast fitness is 0.913.
